IC50, Activity and inhibition data for 9 compounds are collected here from ChEMBL document CHEMBL4431339, “1,2,3-Triazoles as Amide Bioisosteres: Discovery of a New Class of Potent HIV-1 Vif Antagonists” (J Med Chem, 2016).

Structures are written as SMILES. Active and inactive are the calls of the source. Unless noted, the calls are words filed in the database; no cut-off is given here.

Series [1] concerns the target Virion infectivity factor (Human immunodeficiency virus type 1 group M subtype B (isolate NY5)(HIV-1), UniProt P12504). Briefly: (§1) Antagonist activity against HIV-1 Vif in human MT4 cells assessed as inhibition of viral infection at 50 uM measured after 16 hrs by cell-based assay. The arrangement: species or system Human immunodeficiency virus 1. Put shortly:
(§2)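 Antiviral activity was measured against wild-type HIV-1 in permissive MT-4 cells as a Vif-specificity counter-screen. RN-18 was the positive control, and cells cultured without inhibitor were the negative control. "No activity" means no inhibition at 50 µM.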

For series [2], the target named is Virion infectivity factor (Human immunodeficiency virus type 1 group M subtype B (isolate NY5)(HIV-1)) (UniProt P12504). The experiment in a line: Antagonist activity against HIV-1 GFP-tagged Vif in human HEK293FT cells co-expressing HA-tagged A3G assessed as downregulation of Vif expression expression at 50 uM measured after 16 hrs by immunoblotting method. Format: cell-based. The note with it: Human immunodeficiency virus 1. Put shortly: (§3)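 HEK293FT cells co-expressing HA-tagged A3G and either GFP-tagged Vif or Vif were incubated with or without compound (50 µM) for 16 h. Cell extracts were immunoblotted with anti-HA (A3G), anti-GFP (Vif) and anti-GAPDH antibodies. Untreated cells served as the comparison, and choline chloride was included as a negative control in the triazole series.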
(Immunoblotting shows a protein as a band on a membrane.)

For series [3] the target is unchanged. The experiment in a line: Antagonist activity against HIV-1 GFP-tagged Vif in human HEK293FT cells co-expressing HA-tagged A3G assessed as upregulation of A3G levels at 50 uM measured after 16 hrs by immunoblotting method. In kind it is cell-based. The conditions noted are these: Human immunodeficiency virus 1. Put shortly:
as §3

Series [4] has as its system HeLa. The experiment in a line: Cytotoxicity against human HeLa cells at 50 uM measured after 16 hrs by MTS assay relative to DMSO control. Format: cell-based. For orientation: Formazan colour is commonly taken as a measure of viable cells.
Series [5] concerns the target Virion infectivity factor (Human immunodeficiency virus type 1 group M subtype B (isolate NY5)(HIV-1)) (UniProt P12504). The experiment in a line: Antagonist activity against HIV-1 Vif in human H9 cells expressing A3G assessed as inhibition of viral replication by reverse transcriptase assay relative to vehicle-treated control. Format: cell-based. The conditions noted are these: Human immunodeficiency virus 1. A digest of the protocol:
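Antiviral activity was measured against wild-type HIV-1 in non-permissive (A3G-expressing) H9 cells and reported as IC50. RN-18 was the positive control, and cells cultured without inhibitor were the negative control. Selected compounds were tested across doses, and MTS cell viability was checked in parallel at 50 µM.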

The target is the same in series [6]. Described as §1. The conditions noted are these: Human immunodeficiency virus 1. A digest of the protocol: as §2
Series [7] has the same target. The experiment in a line: Antagonist activity against HIV-1 Vif in human MT4 cells assessed as inhibition of viral infection at 50 and 100 uM measured after 16 hrs by cell-based assay. The conditions noted are these: Human immunodeficiency virus 1.

Virion infectivity factor (Human immunodeficiency virus type 1 group M subtype B (isolate NY5)(HIV-1)), sequence (P12504 whole entry): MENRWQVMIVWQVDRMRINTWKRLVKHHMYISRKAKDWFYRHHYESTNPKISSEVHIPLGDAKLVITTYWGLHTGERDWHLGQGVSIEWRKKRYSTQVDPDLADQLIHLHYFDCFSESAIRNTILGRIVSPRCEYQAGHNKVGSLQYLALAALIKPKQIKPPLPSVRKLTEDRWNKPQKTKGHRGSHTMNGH
Virion infectivity factor, sequence (P12504 whole entry): as above

For `COc1ccccc1-c1noc(-c2ccccc2Sc2ccc([N+](=O)[O-])cc2)n1`, the IC50 result in series [1] is given as “Not Active”. Also, the result in series [2] and in series [3] was Active.

For `COc1ccc(OC)c(-n2cc(-c3ccccc3Sc3ccc([N+](=O)[O-])cc3)nn2)c1`, the Activity result in series [4] was “Non-Toxic”. The inhibition result in series [5] was “Dose-dependent effect”. The outcome in series [6] was inactive. The outcome in series [2] and in series [3] was Active.

In the case of `COc1ccc(OC)c(-n2cc(-c3ccccc3S(=O)(=O)c3ccc(N)cc3)nn2)c1`, the Activity result in series [4] is reported as “Non-Toxic”. In series [5], the inhibition entry is “Dose-dependent effect”. Also, the outcome in series [6] was inactive. The outcome in series [2] and in series [3] was Active.

Take `COc1cccc(-n2cc(-c3ccccc3Sc3ccc([N+](=O)[O-])cc3)nn2)c1OC`: the Activity result in series [4] was “Non-Toxic”. Besides, the inhibition result in series [5] was “Dose-dependent effect”. Besides, the result in series [6] was inactive.

In the case of `COC(=O)c1ccc(Sc2ccccc2-c2cn(-c3cccc(OC)c3OC)nn2)cc1`, the Activity entry in series [4] is “Non-Toxic”. Besides, the inhibition entry in series [5] was “Dose-dependent effect”. Further, the result in series [6] was inactive.

For `COc1ccccc1-n1cc(-c2ccccc2Sc2ccc(C(F)(F)F)cc2)nn1`, in series [4], the Activity result is reported as “Non-Toxic”. Moreover, the inhibition entry in series [5] is “Dose-dependent effect”. The result in series [6] was inactive. Further, the result in series [2] and in series [3] was Active.

In the case of `COc1ccc(OC)c(-n2cc(-c3ccccc3S(=O)(=O)c3ccc([N+](=O)[O-])cc3)nn2)c1`, the Activity result in series [4] is “Non-Toxic”. The inhibition entry in series [5] was “Dose-dependent effect”. In addition, the outcome in series [6] was inactive.

For the compound `COc1ccccc1-n1cc(-c2ccccc2Sc2ccc([N+](=O)[O-])cc2)nn1`, the IC50 entry in series [1] is on record as “Not Active”. Moreover, the result in series [2] and in series [3] was Active.

With `COc1ccccc1NC(=O)c1ccccc1Sc1ccc([N+](=O)[O-])cc1`, in series [4], the Activity entry is listed as “Non-Toxic”. Further, the inhibition result in series [5] is “Dose-dependent effect”. For the same compound, the outcome in series [7] and in series [6] was inactive. The result in series [2] and in series [3] was Active.
